# Key:
# [1] = In vivo toxic effect was determined in mouse after intraperitoneal administration with 10% aqueous acacia gum; value ranges from 0.57-1.04; format: toxicity, organism-based; conditions: ip
# Method in brief: (§1)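 Female albino mice (20-30 g), 10 animals per dose, dosed intraperitoneally with compound in solution or suspension; compounds tested as salts unless noted. Mortality was recorded over 7 days.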
# [2] = tested on: Rattus norvegicus; experiment: Inhibition of mast cell degranulation was assessed in female albino rats at a dose of 47 umol/kg iv; format: functional
# [3] = tested on: Rattus norvegicus; experiment: Rat PCA Test(50% inhibition of spot areas)in the female albino rats after oral administration in 10% aqueous acacia gum; format: functional; conditions: read-out: ID50 (the source's name)
# Method in brief: (§2)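 Female rats (200-250 g) were passively sensitized by ventral intradermal anti-egg-albumin antiserum. This was raised in rats by intramuscular 1% egg albumin plus ip H. pertussis vaccine, with serum taken at 12 days. After 24 h, groups of 10 were dosed orally with compound or vehicle (10 mL/kg). At 60 min, iv challenge used 0.3% egg albumin with 1% Evans blue. Blued areas were measured after 30 min.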
# [4] = tested on: Cavia porcellus; experiment: Antibronchospatic activity determined by histamine stimulated bronchospasm inhibition in guinea pigs after(i.v.) administration; format: functional, Bronchiole
# Method in brief: (§3)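 Guinea pigs, Konzett–Rössler preparation. Bronchospasm was induced with histamine. Compound was given iv (1 mL/kg) 1 min before the agonist, dissolved in saline or saline with slight excess HCl or CH3SO3H (pH 3.5–4). Three doses were tested in duplicate, chosen to give 20–90% inhibition. ID75 was read graphically from log dose–response curves.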
# [5] = In vivo toxic effect was determined in mouse after oral administration with 10% aqueous acacia gum; value ranges from 0.99-1.61; format: toxicity, organism-based
# Method in brief: (§4)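 Female albino mice, 20-30 g. Compound given orally as solution or suspension in 10% aqueous acacia gum, 10 animals per dose. Deaths recorded over 7 days.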
# [6] = tested on: Rattus norvegicus; experiment: Rat PCA Test(50% inhibition of spot areas)in the female albino rats after (ip) administration in 10% aqueous acacia gum; value ranges from 43-53; format: functional; conditions: read-out: ID50 (the source's name)
# Method in brief: (§5)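 Female albino rats (200–250 g) received intradermal ventral injections of rat anti-egg-albumin antiserum; donors were raised with egg albumin im plus H. pertussis ip, and serum was taken at 12 days. 24 h later, compound was given ip in 10% acacia gum (10 mL/kg), 10 rats/group. Challenge 30 min later was iv 0.3% egg albumin plus 1% Evans blue. Blued areas were measured 30 min after challenge.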
# [7] = tested on: Rattus norvegicus; experiment: Rat PCA Test(50% inhibition of spot areas)in the female albino rats after (ip) administration in 10% aqueous acacia gum; value ranges from 206-307; format: functional; conditions: read-out: ID50 (the source's name); method in brief: as §5
# [8] = In vivo toxic effect was determined in mouse after intraperitoneal administration with 10% aqueous acacia gum; value ranges from 3.43-5.07; format: toxicity, organism-based; conditions: ip; method in brief: as §1
# [9] = tested on: Rattus norvegicus; experiment: Inhibition of mast cell degranulation was assessed in female albino rats at a dose of 28 umol/kg iv; format: functional
# [10] = In vivo toxic effect was determined in mouse after intraperitoneal administration with 10% aqueous acacia gum; value ranges from 2.17-4.89; format: toxicity, organism-based; conditions: ip; method in brief: as §1
# [11] = In vivo toxic effect was determined in mouse after oral administration with 10% aqueous acacia gum; value ranges from 5.08-7.62; format: toxicity, organism-based; method in brief: as §4
# [12] = tested on: Rattus norvegicus; experiment: Rat PCA Test(50% inhibition of spot areas)in the female albino rats after oral administration in 10% aqueous acacia gum; value ranges from 80-130; format: functional; conditions: read-out: ID50 (the source's name); method in brief: as §2
# [13] = In vivo toxic effect was determined in mouse after intraperitoneal administration with 10% aqueous acacia gum; value ranges from 0.88-1.56; format: toxicity, organism-based; conditions: ip; method in brief: as §1
# [14] = In vivo toxicity in mouse after oral administration with 10% aqueous acacia gum; format: organism-based; method in brief: as §4
# [15] = tested on: Rattus norvegicus; experiment: Rat PCA Test(50% inhibition of spot areas)in the female albino rats after (ip) administration in 10% aqueous acacia gum; value ranges from 213-612; format: functional; conditions: read-out: ID50 (the source's name); method in brief: as §5
# [16] = tested on: Cavia porcellus; experiment: Antibronchospatic activity was determined by inhibition of histamine stimulated bronchospasm in guinea pigs after (i.v.) administration; format: functional, Bronchiole; method in brief: as §3
# [17] = tested on: Rattus norvegicus; experiment: Inhibition of mast cell degranulation was assessed in female albino rats at a dose of 43 umol/kg iv; format: functional
# [18] = tested on: Rattus norvegicus; experiment: Rat PCA Test(50% inhibition of spot areas)in the female albino rats after (ip) administration in 10% aqueous acacia gum; value ranges from 41.2-87.3; format: functional; conditions: read-out: ID50 (the source's name); method in brief: as §5
# [19] = tested on: Mus musculus; experiment: In vivo toxic effect was determined in mouse after intraperitoneal administration with 10% aqueous acacia gum; NA means poorly absorbed; format: toxicity, organism-based; conditions: ip; method in brief: as §1
# [20] = tested on: Rattus norvegicus; experiment: Rat PCA Test(50% inhibition of spot areas)in the female albino rats after (ip) administration in 10% aqueous acacia gum;Value ranges from(44-250); format: functional; conditions: read-out: ID50 (the source's name)
# Method in brief: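 Antiserum came from female rats given 1% egg albumin in 0.9% NaCl intramuscularly plus Haemophilus pertussis vaccine (2 × 10^10 organisms) intraperitoneally, and was collected 12 days later. Recipient rats (200-250 g) got it intradermally at a ventral site. After 24 h, groups of 10 received vehicle or compound ip. At 30 min they were challenged iv with 0.3% egg albumin plus 1% Evans blue. Blued skin areas were measured 30 min later.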
# [21] = tested on: Rattus norvegicus; experiment: Rat PCA Test(50% inhibition of spot areas)in the female albino rats after oral administration in 10% aqueous acacia gum; value ranges from 99-191; format: functional; conditions: read-out: ID50 (the source's name); method in brief: as §2
# [22] = In vivo toxic effect was determined in mouse after oral administration with 10% aqueous acacia gum; value ranges from 1.75-2.99; format: toxicity, organism-based; method in brief: as §4
# [23] = tested on: Rattus norvegicus; experiment: Rat PCA Test(50% inhibition of spot areas)in the female albino rats after (ip) administration in 10% aqueous acacia gum; value ranges from 42-79; format: functional; conditions: read-out: ID50 (the source's name); method in brief: as §5
# [24] = In vivo toxic effect was determined in mouse after intraperitoneal administration with 10% aqueous acacia gum; value ranges from 0.30-0.61; format: toxicity, organism-based; conditions: ip; method in brief: as §1
# [25] = tested on: Rattus norvegicus; experiment: Inhibition of mast cell degranulation was assessed in female albino rats at a dose of 23 umol/kg iv; format: functional
# [26] = In vivo toxic effect was determined in mouse after intraperitoneal administration with 10% aqueous acacia gum; value ranges from 0.61-0.99; format: toxicity, organism-based; conditions: ip; method in brief: as §1
# [27] = tested on: Rattus norvegicus; experiment: Rat PCA Test(50% inhibition of spot areas)in the female albino rats after (ip) administration in 10% aqueous acacia gum; value ranges from 34-42; format: functional; conditions: read-out: ID50 (the source's name); method in brief: as §5
# [28] = tested on: Rattus norvegicus; experiment: Inhibition of mast cell degranulation was assessed in female albino rats at a dose of 26 umol/kg iv; format: functional
# [29] = In vivo toxic effect was determined in mouse after oral administration with 10% aqueous acacia gum; value ranges from 0.77-1.28; format: toxicity, organism-based; method in brief: as §4
# [30] = tested on: Rattus norvegicus; experiment: Rat PCA Test(50% inhibition of spot areas)in the female albino rats after oral administration in 10% aqueous acacia gum; value ranges from 88-129; format: functional; conditions: read-out: ID50 (the source's name); method in brief: as §2
# [31] = tested on: Rattus norvegicus; experiment: Inhibition of mast cell degranulation was assessed in female albino rats at a dose of 22 umol/kg iv; format: functional
# [32] = tested on: Rattus norvegicus; experiment: Rat PCA Test(50% inhibition of spot areas)in the female albino rats after (ip) administration in 10% aqueous acacia gum; value ranges from 23-40; format: functional; conditions: read-out: ID50 (the source's name); method in brief: as §5
# [33] = In vivo toxic effect was determined in mouse after intraperitoneal administration with 10% aqueous acacia gum; value ranges from 0.53-0.97; format: toxicity, organism-based; conditions: ip; method in brief: as §1
# [34] = In vivo toxic effect was determined in mouse after oral administration with 10% aqueous acacia gum; value ranges from 0.66-1.27; format: toxicity, organism-based
# [35] = tested on: Rattus norvegicus; experiment: Inhibition of mast cell degranulation was assessed in female albino rats at a dose of 31 umol/kg iv; format: functional
# [36] = In vivo toxic effect was determined in mouse after oral administration with 10% aqueous acacia gum; value ranges from 0.92-1.78; format: toxicity, organism-based; method in brief: as §4
# [37] = tested on: Rattus norvegicus; experiment: Rat PCA Test(50% inhibition of spot areas)in the female albino rats after oral administration in 10% aqueous acacia gum; value ranges from 72-115; format: functional; conditions: read-out: ID50 (the source's name); method in brief: as §2
# [38] = In vivo toxic effect was determined in mouse after intraperitoneal administration with 10% aqueous acacia gum; value ranges from 0.92-1.65; format: toxicity, organism-based; conditions: ip; method in brief: as §1
# [39] = tested on: Rattus norvegicus; experiment: Rat PCA Test(50% inhibition of spot areas)in the female albino rats after (ip) administration in 10% aqueous acacia gum; value ranges from 11-48; format: functional; conditions: read-out: ID50 (the source's name); method in brief: as §5
smiles,measurement,setting,value
COc1ccc(NC(=O)CCN2CCN(c3ccccn3)CC2)cc1.Cl.Cl,LD50,[1],710 µmol/kg
same,inhibition in vivo at 47 µmol/kg,[2],19%
same,ED50,[3],> 95 µmol/kg
same,ID75,[4],0.24 µM/kg
same,LD50,[5],1160 µmol/kg
same,ED50,[6],48 µmol/kg
COC(=O)CCN1CCN(c2ccccn2)CC1.Cl,ED50,[7],252 µmol/kg
same,LD50,[8],4020 µmol/kg
same,ID75,[4],3.5 µM/kg
CC(O)c1ccc(NC(=O)CCN2CCN(c3ccccn3)CC2)cc1 (configuration not stated),inhibition in vivo at 28 µmol/kg,[9],22%
same,LD50,[10],3250 µmol/kg
same,LD50,[11],5970 µmol/kg
same,ID75,[4],0.48 µM/kg
same,ED50,[12],103 µmol/kg
C=CCOC(=O)CCN1CCN(c2ccccn2)CC1.Cl.Cl,LD50,[13],1030 µmol/kg
same,ED50,[3],11.5 µmol/kg
same,LD50,[14],> 8610 µmol/kg
same,ED50,[15],330 µmol/kg
O=C([O-])c1cc(=O)c2c(OCC(O)COc3cccc4oc(C(=O)[O-])cc(=O)c34)cccc2o1.[Na+].[Na+] [CROMOLYN SODIUM],ID75,[16],>21 µM/kg
same,inhibition in vivo at 43 µmol/kg,[17],83%
same,ED50,[3],> 640 µmol/kg
same,LD50,[14],> 6410 µmol/kg
same,ED50,[18],60 µmol/kg
same,LD50,[19],Not Active
Cl.Cl.NC(=O)c1ccc(NC(=O)CCN2CCN(c3ccccn3)CC2)cc1,ED50,[3],> 212 µmol/kg
same,ED50,[20],124 µmol/kg
same,LD50,[14],> 6400 µmol/kg
same,ID75,[4],0.3 µM/kg
same,LD50,[19],Not Active
Cl.Cl.O=C(CCN1CCN(c2ccccn2)CC1)Nc1cccc([N+](=O)[O-])c1,ED50,[21],137 µmol/kg
same,LD50,[22],2070 µmol/kg
same,ED50,[23],58 µmol/kg
same,ID75,[4],0.37 µM/kg
same,LD50,[24],420 µmol/kg
same,inhibition in vivo at 23 µmol/kg,[25],87%
CCOc1ccc(NC(=O)CCN2CCN(c3ccccn3)CC2)cc1.Cl.Cl,LD50,[26],690 µmol/kg
same,ID75,[4],0.14 µM/kg
same,ED50,[27],37 µmol/kg
same,inhibition in vivo at 26 µmol/kg,[28],0%
same,LD50,[29],920 µmol/kg
CCOC(=O)c1ccc(NC(=O)CCN2CCN(c3ccccn3)CC2)cc1.Cl.Cl,ED50,[30],107 µmol/kg
same,inhibition in vivo at 22 µmol/kg,[31],83%
same,ED50,[32],30 µmol/kg
same,ID75,[4],0.17 µM/kg
same,LD50,[33],660 µmol/kg
same,LD50,[34],920 µmol/kg
Nc1ccc(NC(=O)CCN2CCN(c3ccccn3)CC2)cc1,inhibition in vivo at 31 µmol/kg,[35],84%
same,LD50,[36],1290 µmol/kg
same,ED50,[37],91 µmol/kg
same,ID75,[4],0.02 µM/kg
same,LD50,[38],1110 µmol/kg
same,ED50,[39],23 µmol/kg

# From ChEMBL document CHEMBL1123658, “1-(2-pyridinyl)piperazine derivatives with antianaphylactic, antibronchospastic, and mast cell stabilizing activities” (J Med Chem, 1987)
